These results are taken from ChEMBL document CHEMBL1124049, “Synthesis and biological characterization of pyridohomotropanes. Structure-activity relationships of conformationally restricted nicotinoids” (J Med Chem, 1988).

The target of test [1] is Neuronal acetylcholine receptor. Briefly: Inhibition of (-)-[3H]nicotine binding to rat brain membranes. The class given is cell membranes, Membrane. The method, boiled down: (§1)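 Membranes from whole rat brain or Torpedo electric organ, homogenized in 30 volumes 0.05 M NaH2PO4 pH 7.0 and spun at 50000g for 30 min. Each tube held 2 mg brain protein or 1 mg electric organ protein, 1 × 10⁻⁹ M radioligand (final), and varied agent concentrations in 0.05 M NaPO4 pH 7.0.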

For test [2], the target named is T1, Acetylcholine receptor (Torpedo californica, UniProt P02710+P02712+P02714+P02718). Briefly: Inhibition of [3H]MCC binding to torpedo electroplax membranes. The method, boiled down: as §1
For test [3], the target named is T1, Acetylcholine receptor. Briefly: inhibition of (-)-[3H]nicotine binding to torpedo electroplax membranes. The method, boiled down: as §1
The species named for test [4] is Rattus norvegicus. Briefly: Effective dose required to produce prostration after injection into rat's fourth ventricle. Type of test: functional. The method, boiled down: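 Rats given various doses into the fourth ventricle through chronically implanted cannulae, in 1 μL. Prostration of the limbs was scored, from hind-limb prostration with forelimb weakness up to prostration of all four limbs.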

Test [5] is filed under the species Rattus norvegicus. In words: Potency for prostration assay, relative to PHT. The class given is functional.
The target of test [6] is Neuronal acetylcholine receptor. In words: Inhibition of [3H]MCC binding to rat brain membranes. Type of test: cell membranes, Membrane. An outline of the steps:
as §1

T1 sequence (P02710 whole entry): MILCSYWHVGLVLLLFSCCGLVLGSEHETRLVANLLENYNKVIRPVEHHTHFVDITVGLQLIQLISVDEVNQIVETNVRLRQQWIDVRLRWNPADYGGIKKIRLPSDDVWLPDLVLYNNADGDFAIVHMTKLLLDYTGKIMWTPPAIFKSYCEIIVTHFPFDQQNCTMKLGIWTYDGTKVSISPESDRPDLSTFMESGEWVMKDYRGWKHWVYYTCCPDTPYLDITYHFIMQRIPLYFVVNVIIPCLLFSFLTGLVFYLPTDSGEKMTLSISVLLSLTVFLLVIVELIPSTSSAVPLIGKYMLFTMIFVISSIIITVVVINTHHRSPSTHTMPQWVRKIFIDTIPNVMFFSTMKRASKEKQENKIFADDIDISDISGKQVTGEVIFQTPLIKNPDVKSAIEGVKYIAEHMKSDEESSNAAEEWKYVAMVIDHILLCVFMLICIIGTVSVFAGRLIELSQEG
T1 sequence (P02712 whole entry): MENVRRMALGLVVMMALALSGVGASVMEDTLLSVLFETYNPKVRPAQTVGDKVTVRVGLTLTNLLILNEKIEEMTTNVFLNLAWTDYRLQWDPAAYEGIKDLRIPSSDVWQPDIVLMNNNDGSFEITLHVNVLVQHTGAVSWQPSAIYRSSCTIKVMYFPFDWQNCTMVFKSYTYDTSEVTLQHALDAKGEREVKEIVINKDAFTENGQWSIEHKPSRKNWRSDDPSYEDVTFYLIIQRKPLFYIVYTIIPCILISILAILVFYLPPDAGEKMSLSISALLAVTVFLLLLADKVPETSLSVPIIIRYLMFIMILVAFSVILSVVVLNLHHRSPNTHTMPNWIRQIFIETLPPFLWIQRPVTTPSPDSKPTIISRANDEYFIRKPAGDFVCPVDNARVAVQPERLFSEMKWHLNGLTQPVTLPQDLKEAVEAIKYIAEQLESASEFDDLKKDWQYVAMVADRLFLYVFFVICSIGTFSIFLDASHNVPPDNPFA
T1 sequence (P02718 whole entry): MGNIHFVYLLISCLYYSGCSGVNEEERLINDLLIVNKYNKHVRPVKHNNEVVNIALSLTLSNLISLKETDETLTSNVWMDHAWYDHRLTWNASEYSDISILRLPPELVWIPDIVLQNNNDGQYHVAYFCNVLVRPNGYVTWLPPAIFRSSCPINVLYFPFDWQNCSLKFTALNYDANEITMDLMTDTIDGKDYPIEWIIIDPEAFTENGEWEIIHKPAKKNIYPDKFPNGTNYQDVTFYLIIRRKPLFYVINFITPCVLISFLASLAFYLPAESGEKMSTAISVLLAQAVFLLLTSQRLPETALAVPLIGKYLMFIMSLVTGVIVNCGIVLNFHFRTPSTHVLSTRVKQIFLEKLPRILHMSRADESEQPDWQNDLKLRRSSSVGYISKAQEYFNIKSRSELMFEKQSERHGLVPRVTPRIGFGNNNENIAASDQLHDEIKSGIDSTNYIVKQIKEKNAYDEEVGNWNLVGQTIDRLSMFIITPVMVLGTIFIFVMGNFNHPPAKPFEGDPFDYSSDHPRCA
T1 sequence (P02714 whole entry): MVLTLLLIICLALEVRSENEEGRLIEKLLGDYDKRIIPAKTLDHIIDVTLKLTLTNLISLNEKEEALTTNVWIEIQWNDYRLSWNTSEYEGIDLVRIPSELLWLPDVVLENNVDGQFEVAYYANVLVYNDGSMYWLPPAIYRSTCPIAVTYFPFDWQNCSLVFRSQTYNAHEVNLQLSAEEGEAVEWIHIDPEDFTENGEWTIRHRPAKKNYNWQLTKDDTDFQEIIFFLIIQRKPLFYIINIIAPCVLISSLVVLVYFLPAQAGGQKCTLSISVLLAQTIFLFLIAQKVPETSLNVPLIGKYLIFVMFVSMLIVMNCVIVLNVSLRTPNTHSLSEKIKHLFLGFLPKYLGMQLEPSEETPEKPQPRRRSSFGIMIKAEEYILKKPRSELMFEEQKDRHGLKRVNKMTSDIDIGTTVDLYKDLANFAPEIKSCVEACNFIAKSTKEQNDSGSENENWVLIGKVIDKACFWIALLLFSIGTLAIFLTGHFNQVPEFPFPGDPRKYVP

Regarding `Cc1nccc2c1C1CCC(CC2)N1` (centres undefined), the IC50 was 900 nM in test [1], 300 nM in test [2], 300 nM in test [3] and 700 nM in test [6]. In test [4], this compound displayed an ED50 of 500 nmol. In test [5], this compound had a Relative potency of 0.02.

Regarding `c1cc2c(cn1)C1CCC(CC2)N1` (centres undefined), the 50% inhibitory concentration (IC50) in test [1] is 5 nM; in test [2], 0.1 nM; in test [3], 1 nM; in test [6], 10 nM. Further, the ED50 in test [4] came to 10 nmol. In addition, in test [5], the Relative potency is 1.

As to `CN1C2CCc3ccncc3C1CC2` (centres undefined), the IC50 was 1000 nM in test [1], 2000 nM in test [2], 800 nM in test [3] and 3000 nM in test [6]. This compound also showed an ED50 in test [4] of 500 nmol. The compound also had a Relative potency in test [5] of 0.02.

Take `CN1CCC[C@H]1c1cccnc1` [NICOTINE]: the IC50 in test [2] is 1 nM; in test [3] it was 4 nM. The ED50 in test [4] was 10 nmol.

For the compound `c1cncc([C@@H]2CCCN2)c1` [NORNICOTINE], the figures for the 50% inhibitory concentration (IC50) in test [2] and in test [3] were 300 nM and 100 nM, respectively. In test [4], this compound showed an ED50 of 75 nmol.

One may read the IC50 as the concentration at which inhibition is half-maximal.
